Compound activity from PubChem BioAssay.
Sampled rows, rich in hits. Any-hit rate of the full collection: about 1.8%.
CASP6 VEID inh – human caspase-6 inhibitors, primary screen, biochemical, VEID-R110 fluorescence, single point, set 2. P55212. purified caspase-6, Z-VEID-R110 cleavage fluorescence. inhibition, % at 12.5 µM. hit rate 0.53% among 350,000. AID 686996, 2013;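 active means mean inhibition across replicates at least about 35%, with every replicate also reaching that limit, limit read from the data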;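 further: 0% = median of neutral control wells and 100% = no fluorescence left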
UHRF1 MBD2 ctr – UHRF1 methylated DNA binding inhibitors, primary screen, counter-screen for MBD2 inhibitor project, biochemical, TR-FRET, human UHRF1, single concentration | E3 ubiquitin-protein ligase UHRF1 (Homo sapiens), Q96T88 | UHRF1 binding to methylated oligo | inhibition, % at 4.4 µM | hit rate 0.75% among 370,000 | AID 687016, 2013; in the data active means inhibition above about 21%;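 further: UHRF1 SRA domain binding a hemimethylated CpG hairpin DNA probe; 0% = median of test compound wells and 100% = reference inhibitor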
Target sequence (Q96T88 whole entry, looked up, the tested form may be a part): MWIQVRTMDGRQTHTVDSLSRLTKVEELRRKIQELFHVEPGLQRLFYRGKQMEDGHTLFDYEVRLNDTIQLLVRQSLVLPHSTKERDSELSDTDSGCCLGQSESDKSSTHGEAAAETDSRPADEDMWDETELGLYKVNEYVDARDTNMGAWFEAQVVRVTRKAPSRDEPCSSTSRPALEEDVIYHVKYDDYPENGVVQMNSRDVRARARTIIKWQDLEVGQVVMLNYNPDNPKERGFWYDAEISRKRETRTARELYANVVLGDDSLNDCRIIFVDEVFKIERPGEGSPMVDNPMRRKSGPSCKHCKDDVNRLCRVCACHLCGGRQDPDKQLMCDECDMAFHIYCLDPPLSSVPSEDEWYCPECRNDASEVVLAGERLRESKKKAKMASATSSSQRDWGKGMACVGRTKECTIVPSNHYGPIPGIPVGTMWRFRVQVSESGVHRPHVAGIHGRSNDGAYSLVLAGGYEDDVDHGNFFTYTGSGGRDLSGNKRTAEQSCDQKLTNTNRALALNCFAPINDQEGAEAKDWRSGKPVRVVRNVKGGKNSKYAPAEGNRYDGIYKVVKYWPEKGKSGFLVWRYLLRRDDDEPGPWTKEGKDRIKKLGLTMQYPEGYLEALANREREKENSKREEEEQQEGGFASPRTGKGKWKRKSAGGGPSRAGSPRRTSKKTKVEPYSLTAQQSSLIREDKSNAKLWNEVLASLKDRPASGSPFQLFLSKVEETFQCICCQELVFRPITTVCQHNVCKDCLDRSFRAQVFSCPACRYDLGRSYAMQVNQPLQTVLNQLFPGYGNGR
TDP2 absorb – human TDP2 enzyme inhibitors, primary screen, biochemical, epi absorbance, recombinant enzyme | Tyrosyl-DNA phosphodiesterase 2 (Homo sapiens), O95551 | T5PNP hydrolysis, p-nitrophenol absorbance 415 nm | inhibition, % at 12.8 µM | hit rate 0.34% among 370,000 | AID 720702, 2013;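 active means inhibition above the mean of all tested compounds plus 3 SD, set per campaign, cut at about 25% in these data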;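 further: 0% = DMSO with enzyme and 100% = buffer with substrate but no TDP2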
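Material: recombinant human TDP2; quantity: TDP2 enzyme at 120 nM final; medium: Tris-HCl pH 7.5 with MgCl2; compound: single concentration, 12.8 µM nominal, with 1% DMSO; incubation: 2 h enzyme incubation at 37 °C; signal: epi absorbance; measure: percent inhibition; benchmarks: high control without enzyme, low control DMSO plus TDP2; repeats: singlicate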
NSD2 inh – NSD2 histone methyltransferase inhibitors, primary screen, biochemical, AlphaScreen, single concentration, set 2 | hit rate 0.54% among 310,000 | NSD2 peptide methylation, 120 min | inhibition, % at 12.5 µM | Histone-lysine N-methyltransferase NSD2 (Homo sapiens), O96028; in the data active means inhibition above about 50%
MBD2 DNA inh – inhibitors of MBD2 binding to methylated DNA, primary screen, biochemical, TR-FRET, DNA-binding domain, human; MBD2 binding to methylated oligonucleotide; inhibition, % at 4.4 µM; hit rate 0.31% among 370,000; AID 686964, 2013; in the data active means inhibition above about 13%
LEDGF integ inh – blockers of LEDGF/p75-dependent integrase strand transfer – biochemical, TR-FRET, high throughput, primary screen. hit rate 0.64% among 370,000. HIV-1 integrase (with human LEDGF/p75). inhibition, % at 3.7 µM. TR-FRET IN-LEDGF/p75 DNA integration, Eu/Cy5;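 active means inhibition above the screen-wide mean plus 3 SD, cut at about 13% in these data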;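 further: signal is the Cy5 over europium emission ratio at 671 and 618 nm; 0% = plate median of compound wells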
IN multimer up – HIV-1 IN multimer formation enhancers, counter-screen for LEDGF/p75 integration inhibitor project, biochemical, TR-FRET | shares compounds with LEDGF integ inh | TR-FRET HIV-1 integrase multimerization | activation, % at 7.7 µM | hit rate 17% among 2,000; in the data active means activation above about 8.9%
TRFRET interf – TR-FRET optical interference artefacts, confirmation, artefact control for LEDGF/p75-dependent integration inhibitor project, biochemical, HIV-1 IN multimerization | inhibition, % at 7.7 µM | shares compounds with LEDGF integ inh | TR-FRET optical interference counterscreen | AID 1053135, 2014 | 2,000 tested, under 10 active;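 active means inhibition above the mean over all tested compounds plus 3 SD, which no compound reached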;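 further: 0% = integrase with antibodies and DMSO and 100% = antibodies without integrase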
IN-LEDGF confirm – inhibitors of HIV-1 IN-LEDGF/p75 DNA integration, confirmation, biochemical, TR-FRET | shares compounds with LEDGF integ inh | AID 1053136, 2014 | inhibition, % at 3.7 µM | TR-FRET LEDGF/p75-dependent HIV-1 integration | hit rate 36% among 2,000; in the data active means inhibition above about 14%
Active calls of the source: *; . = no result given.

SMILES	CASP6 VEID inh	UHRF1 MBD2 ctr	TDP2 absorb	NSD2 inh	MBD2 DNA inh	LEDGF integ inh	IN multimer up	TRFRET interf	IN-LEDGF confirm
CC1Cn2c(CCc3ccccc3)nnc2S1 (stereo not drawn)	.	1	4	.	3	23*	0	-1	-6
C(=C\c1ccccc1)/CN1CCN(C(c2cc3ccccc3o2)c2nnnn2-c2ccc3c(c2)OCCO3)CC1 (stereo not drawn)	-1	15	7	.	-6	2	.	.	.
CCOC(=O)c1sc2nc3c(SCC(=O)O)cc(C(=O)c4ccccc4O)cn3c(=O)c2c1C	11	-2	5	1	1	-1	.	.	.
Cc1cc(Nc2nc3ccccc3nc2Cl)n(-c2ccc([N+](=O)[O-])cc2)n1	.	-3	-10	-2	2	82*	0	-2	-1
Cc1ncc([N+](=O)[O-])n1CC(=O)Nc1cc(Cl)ccc1Cl	-2	2	0	-3	0	52*	-1	3	-2
C[C@@H]1CN([C@@H](C)CO)S(=O)(=O)c2ccc(C#CCC3CCCC3)cc2O[C@H]1CN(C)C	0	.	.	.	.	.	.	.	.
COc1ccc(/C=N/Nc2nonc2N)cc1OC	.	-4	0	-2	0	4	.	.	.
O=C1SC(SCc2ccccc2)=N/C1=C\c1ccco1	.	29*	14	15	9	26*	0	0	1
COc1ccc(/C=C2\C(=O)NC(=O)c3ccccc32)cc1OC	93*	6	63*	.	-8	30*	16*	-62	65*
Cc1cc(C)cc(OCC(=O)N/N=C/c2ccco2)c1	-2	0	-1	-1	3	1	.	.	.
O=C(c1ccc2c(c1)N(Cc1ccccc1F)C(=O)c1ccccc1S2)N1CCOCC1	2	-1	1	-1	1	30*	1	-3	-7
Cn1c(SCC(=O)N2CCOCC2)nnc1-c1cnccn1	.	1	8	0	1	20*	0	0	4
O=C(NCc1ccc(Cl)cc1)c1ccc(Br)o1	4	-1	8	.	1	56*	0	-2	-7
O=C(c1ccncc1)N1CCCCN2[C@H](CO)[C@@H](c3ccc(C#Cc4ccccn4)cc3)[C@@H]2C1	2	.	.	.	.	.	.	.	.
S=c1[nH]nc(-c2ccc(Cl)cc2)n1/N=C/C=C/c1ccco1	19	9	2	20	2	10	.	.	.
S=C(NCc1ccco1)NCc1ccco1	52*	27*	6	2	3	34*	6	-20	3
CN(Cc1ccccc1)C(=O)c1nc[nH]c1C(=O)N(C)Cc1ccccc1	0	1	3	.	2	17*	0	-2	7
CS(=O)(=O)c1ccc(C(=O)Nc2cccc(-c3nc4ccccc4[nH]3)c2)cc1	-2	5	-8	-4	0	1	.	.	.
O=C(O)CCN1C(=O)/C(=C\c2cccc(OCc3ccccc3)c2)SC1=S	1	-2	-6	-6	2	2	.	.	.
Cc1ccc(OCC(=O)Nc2ccc(F)cc2)cc1C	1	-3	7	-4	4	20*	0	-2	-15
CCOc1ccc(N=Cc2ccc([N+](=O)[O-])cc2)c(O)c1	9	-7	-9	.	-9	20*	11*	-38	-3
CCN(CC)CCNC(=O)c1cc(-c2ccc(Br)s2)nc2ccccc12	-4	-1	-2	3	-5	0	.	.	.
CC(C)C#Cc1cnc2c(c1)C(=O)N([C@H](C)CO)C[C@H](C)[C@@H](CN(C)C(=O)CCN1CCCCC1)O2	-1	.	.	.	.	.	.	.	.
CCCC(=O)Oc1ccc(N(C(=O)CCC)S(=O)(=O)c2cccs2)cc1	3	9	-1	-10	9	4	.	.	.
NC(=O)c1ccsc1NC(=O)c1ccc(S(=O)(=O)N2CCCCC2)cc1	-1	2	-7	.	4	22*	-3	17	1
SMILES	CASP6 VEID inh	UHRF1 MBD2 ctr	TDP2 absorb	NSD2 inh	MBD2 DNA inh	LEDGF integ inh	IN multimer up	TRFRET interf	IN-LEDGF confirm
COc1ccc(/C=N\NC(=O)c2cc(O)c(O)c(O)c2)cc1CN1CCN(c2ccc(F)cc2)CC1	.	11	4	16	-1	20*	37*	-188	38*
CC(/C=N/NC(=O)Cc1cccn1C)=C\c1ccco1	.	21*	4	24	9	37*	1	-5	6
Oc1cc(Nc2ccncc2)cc2cccnc12	-14	1	-7	.	-7	-10	.	.	.
C[C@H]1CN([C@@H](C)CO)C(=O)c2cc(NC(=O)Nc3cccc4ccccc34)ccc2O[C@H]1CN(C)C(=O)Nc1ccc(C(F)(F)F)cc1	-3	.	.	.	.	.	.	.	.
COC(=O)[C@]12CCCCC=C1N(Cc1ccco1)C(=O)[C@H](CC(=O)NCC13CC4CC(CC(C4)C1)C3)C2	6	1	-3	.	-2	28*	0	1	-7
O=C1/C(=C\c2cc(Br)cc(Br)c2O)SC(=S)N1Cc1ccccc1	.	.	.	8	.	.	.	.	.
Cc1cc(SCC(=O)NCCN2C(=O)CSC2=O)nc2c(C)cccc12	.	2	4	-2	2	23*	6	-30	1
C[C@@H]1CCCCO[C@H](CN(C)S(=O)(=O)c2ccccc2)[C@@H](C)CN([C@H](C)CO)C(=O)c2cc(NS(=O)(=O)c3cn(C)cn3)ccc2O1	-1	.	.	.	.	.	.	.	.
COc1ccc(OCC(=O)NCCCn2ccnc2)cc1	-11	15	13	-1	-6	2	.	.	.
CC(Sc1nnc(-c2ccccc2Br)o1)C(=O)N1CCOCC1 (stereo not drawn)	-4	-1	17	-1	-7	23*	-2	8	-4
COc1ccc2c3c([nH]c2c1)[C@H](CO)N(C(=O)C1CCCC1)CC31CN(C(=O)c2ccncc2)C1	0	.	.	.	.	.	.	.	.
O=CNc1cc(-c2cccc(F)c2)cn2c(-c3ccc(F)cc3)cnc12	24	-4	-9	7	0	1	.	.	.
